Measurements: the EternaBench riboswitch data

System: MS2 coat protein
Assay: apparent Kd, MS2 coat protein; higher = weaker binding; RNA-MaP array; FMN 200 µM where present
Outline: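 The titrant was SNAP-549-labelled MS2 coat protein, run from 0.7 or 1.5 nM in doubling steps to 3 µM. It was applied to designs transcribed by stalled E. coli RNA polymerase on Illumina sequencing-chip clusters, without ligand first and then with constant ligand, in 100 mM Tris-HCl pH 7.5, 80 mM KCl, 4 mM MgCl2, BSA, DTT, yeast tRNA and Tween-20. The apparent Kd is the median of filtered per-cluster binding-curve fits, with green signal normalised to red-channel RNA signal and control-cluster median Fmax.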

[1] = designed as: ON switch for flavin mononucleotide, no ligand
[2] = ligand present: flavin mononucleotide, designed as: ON switch for flavin mononucleotide
[3] = designed as: OFF switch for flavin mononucleotide, no ligand
[4] = ligand present: flavin mononucleotide, designed as: OFF switch for flavin mononucleotide

Sequence	apparent Kd [1]	apparent Kd [2]	apparent Kd [3]	apparent Kd [4]
GGGUACAUCGGAGGAUAUCAUGUAAAUACAUGAGGAUCACCCAUGUCGAUGGAGACAUCGGAGAUUGAGAAGGCAGAUGUACCG	333 nM	18.1 nM	–	–
AUGGAUAUCACAGGAUAUGCUAUGGAUACCAUAGCAGAAGGGUGAUCCAUCCUAUGUGAACACAUGAGGAUCACCCAUGUGUCC	98.4 nM	17.9 nM	–	–
CAGGUAGACUGAGGAUAUACAAUAAACAGCUAGUCUAUCUAGCUGCCGACAUGAGGAUCACCCAUGUAGAAGGCAGUCUGCCUG	–	–	18.5 nM	40 nM
GUAGCUAUCGGAGGAUAUUUAUACCGGAAACGGACAUGAGGAUCACCCAUGUGGCGAAAGCCUUGGGAGAAGGCCGAUAGCUAC	29.7 nM	4.23 nM	–	–
UGUUGUUCAGGAUAUGGUGUGUUAUACAUGAGGAUCACCCAUGUGGGUCCUGGUUUGGCGUCAGAAGGGAAUGUUG	–	–	539 nM	396 nM
UACAGACAUGAGGAUCACCCAUGUAAGGAUAUCGGUACUGAUGGUAUAAUCUACUCAGCGAGAAGGUACAGUGU	–	–	33.6 nM	33.2 nM
GUGCACACUCGAGGAUAUCGGAGAGUACUCCUUCGAGAAGGCGAUUCGUGCCGUGUUAUUCUGGACAUGAGGAUCACCCAUGUG	125 nM	39.9 nM	–	–
CGCACUUAGCGAGGAUAUGUAAAACAUGAGGAUCACCCAUGUGAUUUAGUAUCAAUUUUAAUGAAACAGAAGGCGCUUAGUGCG	–	–	8.26 nM	8.91 nM
UUUUAGGCAGGAUAUACAUGAGGAUCACCCAUGUAAAUUUUUCGUUUAACUUGAAUGUGUAGAAGGGCCAUAUU	–	–	20.5 nM	21.4 nM
UAGUGGCAAGGAUAUACAGAGGAGAGGAUUGCAAGAGGUGGACAUGAGGAUCACCCAUGUAGAAGGUGCAGAGA	–	–	239 nM	281 nM
AACGGGUGGGUAGGAUAUGGCCAUGUCUCAUUGCUAGAAGGACCAGCUGCUACAUGAGGAUCACCCAUGUCGUAGUGCACCCAG	105 nM	15.6 nM	–	–
GUGCCUUGGGAGAAGGCCCAAUGCAAAGCAUAGGGAGGAUAUUCAUAUAAUAAAUAAACAUGAGGAUCACCCAUGUGGCACAAA	479 nM	33.3 nM	–	–
GGUUGUCAUCGUCAUCCUUUCUGUACAUGAGGAUCACCCAUGUAGGAUAUGCUGCUCUCGGUGUGGCAGAAGGGCGUGUGUCUU	–	–	34.2 nM	37.6 nM
AUGCUGUCAGGAUAUCGUUAAUUUAGUUGUUUGUAUUAGUUCGAGAAGGGACAUGAGGAUCACCCAUGUAUGUA	–	–	30.6 nM	54.8 nM
GCGUAAUAGGUGUAGCUAGUCGUGCAAGAAGGGUGGUGAACAUGAGGAUCACCCAUGUGGUCAGUACAGGAUAUUGCUAUACGC	542 nM	130 nM	–	–
UUAGCAACAUGAGGAUCACCCAUGUAGGAUAUCGCUAUUGUAAUCAUGAAACAUGAUUACAAUAGCGAGAAGGACAUAUGCUGG	–	–	22.4 nM	19.5 nM
AUCGUUAACGAAGGAUAUGGUUACAUGAGGAUCACCCAUGUAUUUUUUGUGAUCUUGUUUAAGUUCCAGAAGGUCGUUAACGUA	–	–	551 nM	710 nM
GUGAGUAGUCAGGAUAUGCUGUACAAAAGUACAGCAGAAGGGAUUACAUGAGGAUCACCCAUGUUUACCUCAUG	–	–	574 nM	884 nM
AAUCUGUAGCAGAAGGUCAUUUUUAUAAAUAAACUGGUGACAUGAGGAUCACCCAUGUAAACGUUGAAGGAUAUGCAUUCUAUU	–	–	44.9 nM	52.5 nM
AAGAUGCGGGUAGGAUAUGGAGAGAAAGAAAGACCAGAAGGAUUGGUCACACAACAUGAGGAUCACCCAUGUGUGUGUUGCGAA	–	–	14.1 nM	11.9 nM
GCUGCAUAGGCAGGAUAUGCAAUAAUUCGAAUAAAAUAUAACGAAUUAACAUGAGGAUCACCCAUGUAGAAGGGCCUGUGCAGU	–	–	18.4 nM	16 nM

Sequence	apparent Kd [1]	apparent Kd [2]	apparent Kd [3]	apparent Kd [4]
UUUUACAUAGGAUAUAGUUGCUUUUACAUGAGGAUCACCCAUGUCUCUCCUCUCUCUCUUCUAGAAGGAUGUUUCU	–	–	54.7 nM	46.5 nM
UUAGAUUAUUGAGGAUAUGGUUAUUUUUAUUAACCAGAAGGCAAACUCAACAUGAGGAUCACCCAUGUAUAAAGGGUAUUAGUU	–	–	84.9 nM	82.7 nM
GAUCGCCGUGUCAGGAUAUCUUGUGUACCCACGUUAGAGAAGGGACAUGAGGAUCACCCAUGUACCCUGGCUUU	–	–	20.6 nM	20.5 nM
UUAGGCUGAAGAUCAAUUAAUUAACAUGAGGAUCACCCAUGUAAGGAUAUCAGCUCGAUUAGAGCUGAGAAGGUACAUGCAGCC	–	–	110 nM	565 nM
UGUUGUAUUACAGGAUAUCUAGUAUUUUUAAUUAGAGAAGGGUAUUCACAUGAGGAUCACCCAUGUAUAUACGAGGAAGUUGUG	43.3 nM	43.1 nM	–	–
GUCUCGUCAGGAUAUGACGCUACAUUUUCUUUUUAGAAGAGUCAGAAGGGACAUGAGGAUCACCCAUGUGAUUC	–	–	430 nM	596 nM
UGACUAAAUGAAGGAUAUCUAAGCAUAAACCUGAGAGAAGGUCAUUUUUACAUGAGGAUCACCCAUGUUGUGAUUAAUGGGUCA	–	–	88.7 nM	137 nM
CUGACGAUGUAAGGAUAUGCUGAGGAUAACUCAGCAGAAGGUACAUGAGGAUCACCCAUGUAACGUCAGAAUAAUAAUAAUAAU	–	–	12.6 nM	23.1 nM
AUCCGGGCCCAGAAGGUGCCAGCGAGAGCUGCACAUGAGGAUCACCCAUGUUGUCGGUGACGACGCAAGGAUAUGGGCCCGGAU	24.4 nM	6.89 nM	–	–
CGUGCUAUGUAGAAGGCAGAUCUGAUUCAGAUCUGAGGAUAUACAUGAGGAUCACCCAUGUUAUGCACCAGCACGAGAGUGCAG	–	–	7.18 nM	14.4 nM
UUUGUGUCAGGAUAUCGGGCCAGCAAUACGGUAUGUGGGCACGAGAAGGGACAUGAGGAUCACCCAUGUGCCUU	–	–	14.8 nM	16.4 nM
UAGGUCAUCUGAGGAUAUCGAACUCAAAGGCUACGAGAAGGCAGACUGACAUGAGGAUCACCCAUGUACCGGGAAGAUGCCUCC	–	–	14.6 nM	130 nM
UGUCGGAGCAGAGGAUAUUACAUGAGGAUCACCCAUGUAUGAACCAAUAGCUGGAAACAGCAAUGUAAGAAGGCUGCUCCGACG	–	–	12.9 nM	157 nM
CUUGUGUUAGGAUAUGCGUUUCCGGUACGUCACCGGAUCUGGCAGAAGGGACAUGAGGAUCACCCAUGUUUGGC	–	–	46.6 nM	30.3 nM
ACAUGUCGUGAGAAGGACGGCGUGCAUAGCGCCGUAGGAUAUCAAGACAUGAGGAUCACCCAUGUACGCGUGUCCAGCCGUGCU	–	–	65.2 nM	342 nM
GAAGCACAUGAGGAUCACCCAUGUAAGGAUAUAUUUCUGGUCCGGCCGGACCAGUACCGUAGAAGGUAUGUAAA	–	–	13.5 nM	13.9 nM
AUCAGCUCGUCAGGAUAUACGUCACUGCGUCAGCAGUGUGGUAAGAUUACAUGAGGAUCACCCAUGUAGAAGGGACGAGCUGAU	–	–	6.38 nM	8.59 nM
GAGUUUAAGUUUGUCACUUAGAGAGAGGAUAUGGAAAACUUGACAUGAGGAUCACCCAUGUAUAAUCAGAAGGCUCGAGUACGA	12.1 nM	7.33 nM	–	–
UUUAUGUAAGGAUAUGCGGGCGGGCGUGUUUAUGUUUGUUUGUAGAAGGUACAUGAGGAUCACCCAUGUAGUGG	–	–	90.1 nM	172 nM
AAUUUACAGCGAGGAUAUACAUGAGGAUCACCCAUGUAAUCAUAUGAUAUUUUUUUUGUAUGAGUGUAGAAGGCGCAAAUAAAA	–	–	10.2 nM	9.61 nM
AGUAACAGAGGAUAUACUGUUUUAUGUGUUUGUUGUUUUAAACAUGAGGAUCACCCAUGUAGAAGGCUGAAUAA	–	–	20.1 nM	21.2 nM
